What is called inhibition is the relative decrease from the control value, in per cent. By Ki is commonly meant a measure of affinity in units of concentration, obtained from inhibition or displacement. Low readings indicate tighter binding, high ones weaker binding.

The text below walks through data of ChEMBL document CHEMBL3227986, “Design of species- or isozyme-specific enzyme inhibitors. 1. Effect of thymidine substituents on affinity for the thymidine site of hamster cytoplasmic thymidine kinase” (J Med Chem, 1979).

Calls of active or inactive are those of the source. No cut-off for these calls is given here.

The target in experiment [1] is T1, Thymidine kinase, cytosolic (Cricetulus griseus) (UniProt P09768).
T1 sequence (whole entry): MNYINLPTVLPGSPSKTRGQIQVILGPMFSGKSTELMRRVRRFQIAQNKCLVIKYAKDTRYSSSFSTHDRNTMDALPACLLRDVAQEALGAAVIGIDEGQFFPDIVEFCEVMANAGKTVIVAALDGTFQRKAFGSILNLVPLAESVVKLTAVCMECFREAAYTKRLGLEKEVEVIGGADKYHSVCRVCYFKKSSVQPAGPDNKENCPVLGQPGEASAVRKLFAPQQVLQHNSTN
The experiment can be described thus: Inhibition of thymidine kinase in BHK21 (C13) cells using thymidine as substrate assessed as formation of TMP at 3.4 mM. Format: cell-based. As to conditions: Mesocricetus auratus. A digest of the protocol:
(§1)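 BHK21(C13) 100000g supernatant in Tris-HCl 0.05 M pH 8.0, ATP 5 mM, MgCl2 2.5 mM, [14C]thymidine 3.6 μM, 10 min at 37 °C. Reaction stopped by boiling; [14C]TMP bound to DEAE-cellulose disks and counted by liquid scintillation, corrected for unincubated blanks.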

In experiment [2] the target is T1, Thymidine kinase, cytosolic (Cricetulus griseus). The experiment can be described thus: Inhibition of thymidine kinase in BHK21 (C13) cells using thymidine as substrate assessed as formation of TMP at 6.8 mM. It counts as cell-based. The settings on record: Mesocricetus auratus. The method in brief: as §1
The target is the same in experiment [3]. The experiment can be described thus: Activity at thymidine kinase in BHK21 (C13) cells at 400 uM after 30 mins relative to thymidine. Format: cell-based. As to conditions: Mesocricetus auratus. The method in brief: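 Radiolabeled thymidine or 2'-deoxyuridine derivatives tested as substrates: 40 μL BHK21(C13) 100000g supernatant, Tris-HCl 0.05 M pH 8.0, ATP 5 mM, MgCl2 2.5 mM, no thymidine, 30 min at 37 °C. Products separated by paper electrophoresis in 0.05 M triethylammonium bicarbonate pH 7.6; radioactivity counted in the TMP region.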

The target in experiment [4] is T2, Thymidine kinase 2, mitochondrial (Homo sapiens) (UniProt O00142).
T2 sequence (whole entry): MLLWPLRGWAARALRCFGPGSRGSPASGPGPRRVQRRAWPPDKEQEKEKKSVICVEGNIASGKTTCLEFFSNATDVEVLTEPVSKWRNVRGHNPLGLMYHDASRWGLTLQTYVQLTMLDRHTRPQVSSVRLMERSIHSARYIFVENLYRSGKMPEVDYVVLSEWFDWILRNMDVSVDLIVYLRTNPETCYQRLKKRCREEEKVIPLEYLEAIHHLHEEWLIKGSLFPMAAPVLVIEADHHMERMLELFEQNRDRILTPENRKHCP
The experiment can be described thus: Inhibition of human mitochondrial thymidine kinase using [14C]thymidine at 0.19 mM after 10 mins by liquid scintillation spectrometer analysis relative to control in presence of Mg2+.

Experiment [5] addresses T1, Thymidine kinase, cytosolic (Cricetulus griseus). The experiment can be described thus: Inhibition of thymidine kinase in BHK21 (C13) cells using thymidine as substrate assessed as formation of TMP at 0.2 mM. The settings on record: Mesocricetus auratus. Format: cell-based. The method in brief: as §1
The target is the same in experiment [6]. The experiment can be described thus: Inhibition of thymidine kinase in BHK21 (C13) cells using thymidine as substrate assessed as formation of TMP at 0.1 mM. Format: cell-based. The settings on record: Mesocricetus auratus. The method in brief: as §1
The target in experiment [7] is T3, Thymidine kinase, cytosolic (Homo sapiens) (UniProt P04183).
T3 sequence (whole entry): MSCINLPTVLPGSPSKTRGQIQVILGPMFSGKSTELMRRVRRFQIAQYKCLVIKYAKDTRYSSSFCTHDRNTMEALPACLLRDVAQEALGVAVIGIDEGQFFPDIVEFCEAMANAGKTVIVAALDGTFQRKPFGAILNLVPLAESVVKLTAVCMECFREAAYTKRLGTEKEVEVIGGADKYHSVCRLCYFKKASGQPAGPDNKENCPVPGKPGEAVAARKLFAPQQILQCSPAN
The experiment can be described thus: Effect on human cytoplasmic thymidine kinase using [14C]thymidine at 2 mM after 10 mins by liquid scintillation spectrometer analysis relative to control in presence of Mg2+.

The target in experiment [8] is T2, Thymidine kinase 2, mitochondrial (Homo sapiens). The experiment can be described thus: Effect on human mitochondrial thymidine kinase using [14C]thymidine at 2 mM after 10 mins by liquid scintillation spectrometer analysis relative to control in presence of Mg2+.
Experiment [9] has as its target T1, Thymidine kinase, cytosolic (Cricetulus griseus). The experiment can be described thus: Effect on thymidine kinase in BHK21 (C13) cells using [14C]thymidine at 5 mM after 10 mins by liquid scintillation spectrometer analysis relative to control in presence of Mg2+. Format: cell-based. As to conditions: Mesocricetus auratus. The method in brief:
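BHK21(C13) high-speed supernatant, 10 min at 37 °C, [14C]TMP on DEAE-cellulose disks, scintillation counting. Phosphate donors (nucleoside triphosphates 5 mM, giving 2.5 mM Mg2+ triphosphates) tested with 14.4 μM [14C]thymidine. Inhibitor assays used 0.19 mM [14C]thymidine: 5-iodo nucleosides at 0.19 mM with saturating Mg2+-ATP, or dCTP 5 mM with ATP 5 mM and MgCl2 7.5 mM.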

The target is the same in experiment [10]. The experiment can be described thus: Inhibition of thymidine kinase in BHK21 (C13) cells using thymidine as substrate assessed as formation of TMP at 7.2 mM. As to conditions: Mesocricetus auratus. Format: cell-based. The method in brief:
as §1

Experiment [11] shares this target. The experiment can be described thus: Inhibition of thymidine kinase in BHK21 (C13) cells using thymidine as substrate assessed as formation of TMP at 14.4 mM. Format: cell-based. As to conditions: Mesocricetus auratus. A digest of the protocol: as §1
Experiment [12] shares this target. The experiment can be described thus: Inhibition of thymidine kinase in BHK21 (C13) cells using [14C]thymidine at 200 uM after 10 mins by liquid scintillation spectrometer analysis relative to control in presence of Mg2+. It counts as cell-based. As to conditions: Mesocricetus auratus.
The target is the same in experiment [13]. The experiment can be described thus: Inhibition of thymidine kinase in BHK21 (C13) cells using thymidine as substrate assessed as formation of TMP at 0.28 mM. Format: cell-based. The settings on record: Mesocricetus auratus. The method in brief: as §1
Experiment [14] shares this target. The experiment can be described thus: Inhibition of thymidine kinase in BHK21 (C13) cells using thymidine as substrate assessed as formation of TMP at 1.4 mM. It counts as cell-based. As to conditions: Mesocricetus auratus. A digest of the protocol:
as §1

In experiment [15] the target is T4, Thymidine kinase, cytosolic (Mus musculus, UniProt P04184).
T4 sequence (P04184 whole entry): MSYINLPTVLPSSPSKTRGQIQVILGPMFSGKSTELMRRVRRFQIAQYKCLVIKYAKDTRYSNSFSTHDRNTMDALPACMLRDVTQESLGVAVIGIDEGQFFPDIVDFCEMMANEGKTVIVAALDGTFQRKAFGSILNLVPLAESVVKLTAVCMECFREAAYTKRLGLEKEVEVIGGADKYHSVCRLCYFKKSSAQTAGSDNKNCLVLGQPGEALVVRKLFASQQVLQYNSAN
The experiment can be described thus: Competitive inhibition of thymidine kinase in mouse Ehrlich's ascites cells.

In experiment [16] the target is T1, Thymidine kinase, cytosolic (Cricetulus griseus). The experiment can be described thus: Inhibition of thymidine kinase in BHK21 (C13) cells using thymidine as substrate assessed as formation of TMP at […]. Format: cell-based. As to conditions: Mesocricetus auratus.

For `CCNc1cn([C@H]2C[C@H](O)[C@@H](CO)O2)c(=O)[nH]c1=O`, the inhibition in experiment [1] worked out at 13%; in experiment [2], 25%. For the compound `CC(=O)NCC(O)[C@H]1O[C@@H](n2cc(C)c(=O)[nH]c2=O)C[C@@H]1O` (stereo in doubt; [14C]4b), the outcome in [3] was inactive. Take `Nc1nc(=O)n([C@H]2C[C@H](O)[C@@H](CO)O2)cc1I`: the inhibition in experiment [4] turned out to be 64%.

Regarding `O=c1ccn([C@H]2C[C@H](O)[C@@H](CO)O2)c(=O)[nH]1`, the inhibition is 59% in experiment [5] and 38% in experiment [6]. `Nc1nc(=O)c2ncn([C@@H]3O[C@H](COP(=O)(O)OP(=O)(O)OP(=O)(O)O)[C@@H](O)[C@@H]3O)c2[nH]1`: the Activity in experiment [7] came out at 36%; in experiment [8], 46%; in experiment [9] it was 6%. Take `CC(=O)NCC(O)[C@H]1O[C@@H](n2cc(C)c(=O)[nH]c2=O)C[C@@H]1O` (stereo in doubt; [14C]4a): the outcome in [3] was inactive. `CCn1c(=O)ccn([C@H]2C[C@H](O)[C@@H](CO)O2)c1=O`: the inhibition was determined as 24% in experiment [10] and 45% in experiment [11].

For `CCNc1cn([C@H]2C[C@H](O)[C@@H](COP(=O)(O)OP(=O)(O)OP(=O)(O)O)O2)c(=O)[nH]c1=O`, the inhibition entry in experiment [12] is “Active”.

With `CCS[C@H]1C[C@H](n2cc(C)c(=O)[nH]c2=O)O[C@@H]1CO`, the values for the inhibition in experiment [13] and in [14] were 31% and 60%, respectively. Turning to `Nc1ncnc2c1ncn2[C@H]1C[C@H](O)[C@@H](COP(=O)(O)OP(=O)(O)OP(=O)(O)O)O1`, the Activity came out at 108% in experiment [7], 56% in experiment [8] and 107% in [9]. Compound `CCOC1N([C@H]2C[C@H](O)[C@@H](CO)O2)C(=O)NC(=O)C1(C)Br` (single isomer, unassigned) had a Ki in experiment [15] of 24 µM. With `CC(=O)Nc1cn([C@H]2C[C@H](O)[C@@H](COP(=O)(O)OP(=O)(O)OP(=O)(O)O)O2)c(=O)[nH]c1=O`, in [12], the inhibition result is “Active”. Consider `CCOC1N([C@H]2C[C@H](O)[C@@H](CO)O2)C(=O)NC(=O)C1(C)Br` (single isomer, unassigned; more polar), for which the inhibitory constant (Ki) in experiment [15] was 24 µM.

Take `CC[S+]([O-])C[C@H]1O[C@@H](n2cc(C)c(=O)[nH]c2=O)C[C@@H]1O` (stereo partly drawn): the inhibition came out at 30% in [16] and 13% in [14].
